Results reported in ChEMBL document CHEMBL4706740, “Structure-Activity Study of Nitazoxanide Derivatives as Novel STAT3 Pathway Inhibitors” (ACS Med Chem Lett, 2021).
Calls of active or inactive are those of the source. The rule behind the calls is not given here.

Legend:
HeLa [1] = test: Induction of apoptosis in human HeLa cells assessed as late apoptotic cells at 10 uM incubated for 24 hrs by Annexin V-FITC/PI staining based flow cytometry (reference value: 4.7%); type: functional
[2] = Tmax in Sprague-Dawley rat at 25 mg/kg, IG; type: ADME, organism-based; settings: in vivo, po
[3] = target: Signal transducer and activator of transcription 3 (Homo sapiens) (UniProt P40763); test: Inhibition of STAT3 in human Hela cell lysate assessed as inhibition of protein and DNA interaction upto 100 uM cells preincubated 1 hr by electrophoretic mobility shift assay; type: subcellular; settings: dose microM <=100, time 1.0 hrs
[4] = target: Signal transducer and activator of transcription 3 (Homo sapiens) (UniProt P40763); test: Inhibition of STAT3 in human HeLa cells assessed as decrease in phosphorylation of STAT3 at Tyr705 upto 80 uM measured 15 to 120 mins by Western blot analysis; type: cell-based; settings: dose microM <=80, time lower […], time upper […]
How it was run: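 Time course in HeLa cells given 80 μM compound, sampled from 15 min onward through multiple hours; parallel runs at 20 and 40 μM. Total cell lysates Western blotted for p-STAT3 (Tyr705), p-STAT3 (Ser727) and total STAT3.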

HeLa [5] = test: Induction of apoptosis in human HeLa cells assessed as early apoptotic cells at 40 uM incubated for 24 hrs by Annexin V-FITC/PI staining based flow cytometry (reference value: 2.84%); type: functional
HeLa [6] = test: Induction of apoptosis in human HeLa cells assessed as viable cells at 40 uM incubated for 24 hrs by Annexin V-FITC/PI staining based flow cytometry (reference value: 92.45%); type: functional; settings: read-out: Activity
[7] = target: Signal transducer and activator of transcription 3 (Homo sapiens) (UniProt P40763); test: Inhibition of STAT3 in human HeLa cells assessed as decrease in phosphorylation of STAT3 at Tyr705 after 1 hrs by Western blot analysis; type: cell-based; settings: dose microM <=80, time 1.0 hrs
How it was run: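 HeLa cells were treated with graded doses for 1 h or 24 h. Total cell lysates were immunoblotted with specific antibodies against p-STAT3 (Tyr705), p-STAT3 (Ser727) and total STAT3.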

Caco-2 = test: Antiproliferative activity against human Caco-2 cells assessed as cell growth inhibition measured after 48 hrs by MTT assay; type: functional, cell-based; settings: Caco-2, 48 h
[8] = Elimination Half life in Sprague-Dawley rat at 25 mg/kg, IG; type: ADME, organism-based; settings: in vivo, po, read-out: beta t1/2 (converted)
How it was run: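 Rats, n = 3 per group, received a single dose either intragastrically (25 mg/kg) or intravenously (5 mg/kg). Plasma concentration–time curves were used to derive t1/2α, t1/2β, Vd/F, CL/F, AUC0–∞, Tmax and Cmax. Absolute oral bioavailability was calculated from the ig and iv data.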

Chain of Signal transducer and activator of transcription 3 (Homo sapiens) (P40763 whole entry): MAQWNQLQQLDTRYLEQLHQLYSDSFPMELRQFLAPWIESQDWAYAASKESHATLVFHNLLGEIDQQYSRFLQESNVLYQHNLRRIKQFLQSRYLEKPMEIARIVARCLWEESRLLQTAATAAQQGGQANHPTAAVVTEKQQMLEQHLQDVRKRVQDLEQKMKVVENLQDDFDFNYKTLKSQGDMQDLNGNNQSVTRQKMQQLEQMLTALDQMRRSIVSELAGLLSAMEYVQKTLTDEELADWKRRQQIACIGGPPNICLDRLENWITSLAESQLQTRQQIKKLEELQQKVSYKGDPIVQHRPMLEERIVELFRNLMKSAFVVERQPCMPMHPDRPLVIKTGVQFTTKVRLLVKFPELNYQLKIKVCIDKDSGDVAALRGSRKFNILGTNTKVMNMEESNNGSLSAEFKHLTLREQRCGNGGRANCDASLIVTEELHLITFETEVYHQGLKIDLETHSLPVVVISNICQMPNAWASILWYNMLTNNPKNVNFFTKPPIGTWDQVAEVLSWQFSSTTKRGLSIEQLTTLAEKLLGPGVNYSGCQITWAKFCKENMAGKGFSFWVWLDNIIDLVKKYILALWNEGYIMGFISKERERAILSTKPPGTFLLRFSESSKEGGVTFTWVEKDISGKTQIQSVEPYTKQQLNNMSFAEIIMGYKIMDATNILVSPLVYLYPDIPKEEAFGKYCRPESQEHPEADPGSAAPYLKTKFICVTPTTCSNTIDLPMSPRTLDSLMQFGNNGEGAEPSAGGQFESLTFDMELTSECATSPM

In the case of CC(=O)Oc1ccccc1C(=O)Nc1ncc([N+](=O)[O-])s1 [NITAZOXANIDE], the Activity (HeLa [1]) is reported as 5.32%, the Tmax [2] is reported as 2 h and the inhibition [3] is reported as “inactive”. For the same molecule, the inhibition [4] was “inactive”, the Activity (HeLa [5]) was 7.48% and the viability at 40 µM (HeLa [6]) was 77.3%. For the same molecule, the inhibition [7] was “Dose-dependent effect”, the IC50 (Caco-2) was 26.8 µM and the half-life [8] was 0.8 h.
